Source: PubChem BioAssay (The Scripps Research Institute Molecular Screening Center)
TAAR1 antagonist – antagonists of human TAAR1; Q96RJ0; CHO RD-HGA16 TAAR1, Fluo-8 calcium fluorescence, antagonist; inhibition, % at 3 µM; 1.5% of 360,000 active; AID 624466;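 active means inhibition above a per-plate cutoff, the mean inhibition of test compounds on that plate plus 3 SD, cut at about 49% in these data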
Target sequence (Q96RJ0 whole entry, looked up): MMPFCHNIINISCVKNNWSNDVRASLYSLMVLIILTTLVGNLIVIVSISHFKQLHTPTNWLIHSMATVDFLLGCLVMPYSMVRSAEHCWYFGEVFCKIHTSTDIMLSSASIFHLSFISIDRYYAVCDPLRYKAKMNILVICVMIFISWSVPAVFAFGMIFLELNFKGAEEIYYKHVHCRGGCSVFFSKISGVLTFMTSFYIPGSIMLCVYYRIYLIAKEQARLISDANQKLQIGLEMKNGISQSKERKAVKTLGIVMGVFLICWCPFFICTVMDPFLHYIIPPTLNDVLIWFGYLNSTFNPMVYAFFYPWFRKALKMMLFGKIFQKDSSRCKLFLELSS
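Test system: hTAAR1-expressing CHO RD-HGA16 cells, Gα16-coupled; Probe or stimulus: EC80 β-phenethylamine stimulus; Compound dosing: single nominal final test compound concentration of 3 µM; Timing: 140 s kinetic read after compound, 140 s after agonist; Signal: Fluo-8 calcium-sensitive fluorescence; Measure: % inhibition of agonist calcium response; Controls: DMSO and EC80 PEA controls.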
CHO parental Ca – counter-screen for OX1R antagonists: effect in parental CHO cells | inhibition, % at 5.6 µM | 0.63% of 330,000 active | parental CHO-K1, ATP-induced calcium, Fluo-8 fluorescence;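 active means inhibition above that plate's mean sample inhibition plus 3 SD, cut at about 26% in these data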
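Material: Parental CHO cells | Reagent: ATP | Compound dosing: Single nominal dose of 5.6 µM per compound | Detection: Intracellular calcium via Fluo-8 no-wash fluorescent dye | Read-out: % inhibition of ATP-induced calcium mobilization | Benchmarks: Low control ATP plus DMSO, high control DMSO only | Replicates: Singlicate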
OX1R antag-1 – human HCRTR1 antagonism; inhibition, % at 5 µM; O43613; 0.43% of 330,000 active; CHO/OX1R cells, Fluo-8 calcium fluorescence, orexin A;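 active means inhibition above its plate's threshold, mean inhibition of all tested compounds on the plate plus 3 SD, cut at about 37% in these data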
OX1R antag-2 – OX1R (human) antagonism. AID 485270. O43613. inhibition, % at 6.6 µM. 1.8% of 330,000 active. OX1R-expressing cells, FRET antagonist read-out; in the data active means inhibition mostly above about 38%, no sharp cut-off; inactive means mostly below about 40%
TAAR1 agonist – agonists of human TAAR1. Q96RJ0. CHO RD-HGA16 TAAR1, Fluo-8 calcium fluorescence; vehicle wells 0%, saturating PEA agonist 100%. activation, % at 3 µM. 0.99% of 360,000 active. AID 624467;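 active means activation above the mean activation of all test compounds in the run plus 3 SD, cut at about 38% in these data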
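System: CHO RD-HGA16 cells carrying human TAAR1 plus Gα16; Incubation: 17-24 h seeding, 75 min 37 °C dye, 30 min RT; Measured by: Fluo-8 fluorescence, 5 s baseline then 140 s kinetic read; Control set: DMSO and PEA EC100; Replication: single well for each compound.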
GPR7 antagonist – blocks human GPR7 receptor signaling; AID 1861; 1.1% of 290,000 active; inhibition, % at 4.4 µM; GPR7-expressing cells, fluorescence antagonist assay; in the data active means inhibition above about 16%, passing the limit was not always enough;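 further: cells stimulated with the agonist NPW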
Target sequence (P48145 whole entry, looked up): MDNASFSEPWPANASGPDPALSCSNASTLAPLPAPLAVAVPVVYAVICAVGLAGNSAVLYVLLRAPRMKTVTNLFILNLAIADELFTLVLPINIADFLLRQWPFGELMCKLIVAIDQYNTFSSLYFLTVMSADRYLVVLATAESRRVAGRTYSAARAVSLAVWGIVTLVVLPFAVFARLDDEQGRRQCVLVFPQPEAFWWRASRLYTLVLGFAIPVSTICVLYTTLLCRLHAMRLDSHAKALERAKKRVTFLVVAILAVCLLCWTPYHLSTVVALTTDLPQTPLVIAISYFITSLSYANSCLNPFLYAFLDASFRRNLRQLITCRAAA
nonsel antag count – nonselective antagonism, TAAR1 counter-screen; AID 651780; shares compounds with TAAR1 antagonist; inhibition, % at 3 µM; 77% of 2,400 active; counterscreen cell line, calcium fluorescence, antagonist mode; in the data active means inhibition above about 22%;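 further: CHO-Ga16 host cells stimulated with ATP at an EC80 level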
TAAR1 ant conf – human TAAR1 antagonism, confirmed. AID 651785. shares compounds with TAAR1 antagonist. inhibition, % at 3 µM. 40% of 2,400 active. TAAR1-expressing cells, fluorescence antagonist read-out; in the data active means inhibition above about 49%;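 further: CHO-Ga16 host cells challenged with agonist PEA near its EC80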
Ga16 ag counter – nonselective Ga16 agonist in TAAR1 antagonist counter-screen; shares compounds with TAAR1 antagonist; Ga16-expressing cells, calcium fluorescence, agonist counterscreen; activation, % at 3 µM; 18% of 2,400 active; AID 651953; in the data active means activation above about 12%
TAAR1 ag counter – TAAR1 agonism, antagonist counter-screen; shares compounds with TAAR1 antagonist; hTAAR1 cell line, fluorescence activation, agonist mode; activation, % at 3 µM; 2% of 2,400 active; AID 651955; in the data active means activation above about 37%;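 further: CHO cells stably expressing TAAR1 with calcium dye readout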
Numbers stand for hits. The list is not random: actives were taken first. Their share in the collection is about 4.5%.

What do the screens show for `O=C(CCc1ccccc1)N[C@@H]1c2ccccc2CC[C@@H]1OCc1ccccc1`?
TAAR1 antagonist: 52.9; CHO parental Ca: inactive; OX1R antag-1: inactive; OX1R antag-2: inactive; TAAR1 agonist: inactive; nonsel antag count: inactive; TAAR1 ant conf: inactive; Ga16 ag counter: inactive; TAAR1 ag counter: inactive

How did O=C(COc1ccccc1)Nc1ccncc1 do in these assays?
TAAR1 antagonist: inactive; CHO parental Ca: inactive; OX1R antag-1: inactive; OX1R antag-2: inactive; TAAR1 agonist: inactive; GPR7 antagonist: inactive

Results for CCCCCNC(=O)Cc1ccc(S(=O)(=O)N2CCOCC2)s1 ?
TAAR1 antagonist: inactive; CHO parental Ca: inactive; OX1R antag-1: inactive; OX1R antag-2: inactive; TAAR1 agonist: inactive

How did COC(=O)[C@]12C[C@H](CC(=O)NCc3ccccc3)C(=O)N(Cc3ccccc3)C1=C[C@H](C1CCCC1)O[C@@H]2C do in these assays?
TAAR1 antagonist: inactive; TAAR1 agonist: inactive

Results for CCOC(=O)c1ccc(Nc2cc(C)nc(-c3ccccc3O)n2)cc1 ?
TAAR1 antagonist: 53; CHO parental Ca: inactive; OX1R antag-1: inactive; OX1R antag-2: inactive; TAAR1 agonist: inactive; GPR7 antagonist: inactive; nonsel antag count: 26; TAAR1 ant conf: inactive; Ga16 ag counter: inactive; TAAR1 ag counter: inactive

Results for COC(=O)C1=C(C)NC2=C(C(=O)CCC2)C1c1ccsc1 (stereo not drawn) ?
GPR7 antagonist: inactive

Results for COc1cc(/C=N/n2cnnc2)ccc1OCCOc1ccccc1 ?
TAAR1 antagonist: inactive; CHO parental Ca: inactive; OX1R antag-1: inactive; OX1R antag-2: inactive; TAAR1 agonist: inactive; GPR7 antagonist: inactive

What do the screens show for `Cc1cccc(C)c1N/C=C/c1onc(C)c1[N+](=O)[O-]`?
TAAR1 antagonist: inactive; CHO parental Ca: inactive; OX1R antag-1: inactive; OX1R antag-2: inactive; TAAR1 agonist: inactive; GPR7 antagonist: inactive

What do the screens show for `CCN(CC)c1ncnc2scc(C3COc4ccccc4O3)c12` (stereo not drawn)?
TAAR1 antagonist: 53; CHO parental Ca: inactive; OX1R antag-1: inactive; OX1R antag-2: inactive; TAAR1 agonist: inactive; GPR7 antagonist: inactive; nonsel antag count: inactive; TAAR1 ant conf: inactive; Ga16 ag counter: inactive; TAAR1 ag counter: inactive

Results for COc1ccc(CNC(=O)c2cc(C3CC3)nc3c2cnn3C(C)C)cc1 ?
TAAR1 antagonist: 50.4; CHO parental Ca: inactive; OX1R antag-1: inactive; OX1R antag-2: inactive; TAAR1 agonist: inactive; nonsel antag count: inactive; TAAR1 ant conf: inactive; Ga16 ag counter: inactive; TAAR1 ag counter: inactive

What do the screens show for `COC(=O)C1=C(C)N(Cc2ccc(C(F)(F)F)cc2)C(=NCc2ccccc2C(F)(F)F)NC1c1ccccc1` (stereo not drawn)?
TAAR1 antagonist: inactive; TAAR1 agonist: inactive

Results for O=C(NCCN1C(=O)S/C(=C\c2ccccc2)C1=O)C1CCN(S(=O)(=O)c2cccs2)CC1 ?
TAAR1 antagonist: 67.2; CHO parental Ca: inactive; OX1R antag-1: inactive; OX1R antag-2: inactive; TAAR1 agonist: inactive; GPR7 antagonist: inactive; nonsel antag count: 45.7; TAAR1 ant conf: 51.6; Ga16 ag counter: 15.2; TAAR1 ag counter: inactive

Results for COc1ccccc1NC(=O)Nc1nc(CC(=O)N2CCN(c3ccccc3F)CC2)cs1 ?
TAAR1 antagonist: 65; CHO parental Ca: inactive; OX1R antag-1: inactive; OX1R antag-2: inactive; TAAR1 agonist: inactive; nonsel antag count: 29; TAAR1 ant conf: inactive; Ga16 ag counter: inactive; TAAR1 ag counter: inactive

Results for Cc1ccc(-c2cc3nc(NCCc4ccncc4)n(C)c(=O)c3s2)cc1 ?
TAAR1 antagonist: inactive; TAAR1 agonist: inactive

How did Cc1cc(NC(=O)c2cccnc2)ccc1NC(=O)c1cc2ccccc2o1 do in these assays?
TAAR1 antagonist: 57; CHO parental Ca: inactive; OX1R antag-1: inactive; OX1R antag-2: inactive; TAAR1 agonist: inactive; GPR7 antagonist: inactive; nonsel antag count: 22; TAAR1 ant conf: inactive; Ga16 ag counter: inactive; TAAR1 ag counter: inactive

How did Cc1ccccc1OCC(=O)Nc1ccc2c(c1)COC2=O do in these assays?
TAAR1 antagonist: inactive; CHO parental Ca: inactive; OX1R antag-1: inactive; OX1R antag-2: inactive; TAAR1 agonist: inactive; GPR7 antagonist: inactive

Results for O=C(c1ccc(N2CN(C(=O)c3ccco3)c3nc4ccccc4nc32)cc1)N1CCOCC1 ?
TAAR1 antagonist: 53; CHO parental Ca: inactive; OX1R antag-1: inactive; OX1R antag-2: inactive; TAAR1 agonist: inactive; GPR7 antagonist: inactive; nonsel antag count: inactive; TAAR1 ant conf: inactive; Ga16 ag counter: inactive; TAAR1 ag counter: inactive

Results for COc1cc(Cl)c(C)cc1NC(=O)CSC1=NCCS1 ?
TAAR1 antagonist: inactive; CHO parental Ca: inactive; OX1R antag-1: inactive; OX1R antag-2: inactive; TAAR1 agonist: inactive

What do the screens show for `Cn1cccc1/C=C(\C#N)c1ccccc1`?
TAAR1 antagonist: inactive; CHO parental Ca: inactive; OX1R antag-1: inactive; OX1R antag-2: inactive; TAAR1 agonist: inactive; GPR7 antagonist: inactive

Results for COC(=O)c1ccc(-c2ccc(/C=N/N3C(=O)C4C5C=CC(C6CC56)C4C3=O)o2)cc1 (stereo not drawn) ?
TAAR1 antagonist: 61.8; CHO parental Ca: inactive; OX1R antag-1: inactive; OX1R antag-2: inactive; TAAR1 agonist: inactive; GPR7 antagonist: inactive; nonsel antag count: 27.3; TAAR1 ant conf: inactive; Ga16 ag counter: inactive; TAAR1 ag counter: inactive

What do the screens show for `CCOC(=O)C1=C(C)N=C2SCCC(=O)N2C1c1ccc(C(=O)OC)cc1` (stereo not drawn)?
TAAR1 antagonist: inactive; CHO parental Ca: inactive; OX1R antag-1: inactive; OX1R antag-2: inactive; TAAR1 agonist: inactive; GPR7 antagonist: inactive

Results for Cc1cc(-c2nc3cccnc3s2)ccc1NS(=O)(=O)c1cccs1 ?
TAAR1 antagonist: 63; CHO parental Ca: inactive; OX1R antag-1: inactive; OX1R antag-2: inactive; TAAR1 agonist: inactive; GPR7 antagonist: inactive; nonsel antag count: inactive; TAAR1 ant conf: inactive; Ga16 ag counter: inactive; TAAR1 ag counter: inactive

Results for Cc1nn(C)c(C)c1S(=O)(=O)N(CC(=O)NC1CCCCCC1)c1ccc(C(C)C)cc1 ?
TAAR1 antagonist: inactive; CHO parental Ca: inactive; OX1R antag-1: inactive; OX1R antag-2: inactive; TAAR1 agonist: inactive; GPR7 antagonist: inactive
